This note sets out measurements from PubChem BioAssay.

Test [1] is described as follows: inhibitors of TNFa-induced NFkB p65 translocation, primary screen, imaging, HUVEC, MLSMR starter and 10KST1 sets (AID 438;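 active = inhibition above 20% together with a positive visual image hit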;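 note: compound added about 3h40 before a 20 min TNFalpha stimulation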;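 for inhibition: signal is the nuclear over cytoplasmic p65 intensity ratio per well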). The note with it: HUVEC TNFa-induced p65 nuclear translocation; cell count: measured here: nuclei count (cytotoxicity indicator), at 2.08 µM; inhibition: at 2 µM, stronger effect = higher value, 0% TNFa-plus-vehicle, 100% no-TNFa wells.
A short description of test [2]: endothelial E-selectin expression blockers – imaging, HUVEC, immunofluorescence, MLSMR starter and 10KST1 sets, primary screen (AID 487;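 active = visually confirmed hit in the image check and inhibition above 20%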;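 for inhibition: signal is fraction of cell area covered by stained E-selectin grains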;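 for nuclei count: 100% = median nuclei count of all wells on the same plate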). As to conditions: HUVEC TNFalpha-induced E-selectin immunofluorescence imaging, at 2 µM; inhibition: stronger effect = higher value; nuclei count: measured here: cell number, toxicity.
Test [3] is described as follows: Primary imaging screen for DUSP6 inhibitors that restore phospho-Erk in transfected HeLa cells, chemical complementation (AID 609;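 active = compounds giving at least 50% inhibition in the cell-based MKP-3 phosphatase rescue imaging test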;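 for inhibition: phospho-Erk level distribution per well compared with pooled transfected vehicle control wells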). As to conditions: HeLa MKP-3 transfected, phospho-Erk imaging KS statistic, at 10 µM, cells stimulated with TPA for 15 min.
In test [4] the target is Dual specificity protein phosphatase 6 (Homo sapiens) (UniProt Q16828). The test is described as above. The note with it: HeLa MKP-3 transfected, phospho-Erk imaging KS statistic; at 10 µM; stronger effect = higher value; cells stimulated with TPA for 15 min.
Chain of Dual specificity protein phosphatase 6 (Homo sapiens) (Q16828 whole entry, looked up): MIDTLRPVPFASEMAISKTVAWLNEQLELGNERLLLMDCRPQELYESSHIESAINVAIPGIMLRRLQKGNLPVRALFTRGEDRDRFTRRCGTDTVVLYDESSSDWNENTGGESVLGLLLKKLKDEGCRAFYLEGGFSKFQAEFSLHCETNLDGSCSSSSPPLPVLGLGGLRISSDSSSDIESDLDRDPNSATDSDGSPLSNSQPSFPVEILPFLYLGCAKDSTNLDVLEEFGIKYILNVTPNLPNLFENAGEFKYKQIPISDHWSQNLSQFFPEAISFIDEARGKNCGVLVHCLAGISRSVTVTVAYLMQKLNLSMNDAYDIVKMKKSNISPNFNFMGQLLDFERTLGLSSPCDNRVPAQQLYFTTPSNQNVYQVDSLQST
Test [5] deals with Voltage-gated potassium channel subunit beta-2 (Rattus norvegicus) (UniProt P62483). The test is described as follows: inhibitors of rat Kvbeta2 reductase activity – biochemical, NADPH fluorescence, primary screen (AID 622;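 active = fluorescence slope higher than the sample average by over 3 SD, cut at about -0.22 in these data, passing the limit was not always enough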;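 note: slope of raw intensity against log time taken from 70 to 1610 s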). As to conditions: recombinant KvBeta, 4-cyanobenzaldehyde reduction, at 10 µM, stronger effect = higher value.
Chain of Voltage-gated potassium channel subunit beta-2 (Rattus norvegicus) (P62483 whole entry, looked up): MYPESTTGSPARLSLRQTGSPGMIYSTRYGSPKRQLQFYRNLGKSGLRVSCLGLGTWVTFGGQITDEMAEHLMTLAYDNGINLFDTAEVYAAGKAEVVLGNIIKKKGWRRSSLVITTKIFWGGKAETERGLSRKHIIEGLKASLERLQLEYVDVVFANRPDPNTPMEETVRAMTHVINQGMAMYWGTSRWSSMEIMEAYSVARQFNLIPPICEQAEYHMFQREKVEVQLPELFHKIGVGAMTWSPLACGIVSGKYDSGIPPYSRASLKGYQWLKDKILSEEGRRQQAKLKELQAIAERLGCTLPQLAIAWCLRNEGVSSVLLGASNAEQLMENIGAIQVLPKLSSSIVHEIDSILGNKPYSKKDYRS
The target is the same in test [6]. In words: enhancers of rat Kvbeta2 NADPH turnover – biochemical, NADPH fluorescence, primary screen (AID 623;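 active = NADPH fluorescence slope more negative than the mean of all samples by about 3 SD, 99.7% confidence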;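 note: fluorescence intensity change per second fitted from 20 to 320 s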). As to conditions: Recombinant KvBeta, NADPH fluorescence decrease slope, 10 min; at 10 µM; stronger effect = lower value.
The target in test [7] is Muscarinic acetylcholine receptor M4 (Homo sapiens) (UniProt P08173). In words: M4-linked GIRK flux change, two-sided – cell-based, HEK293 M4/GIRK, thallium flux, BTC-AM, M4 allosteric agonist project, primary screen (AID 625;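 active = fluorescence slope after compound addition differing from the mean of all tested samples at 99.7% confidence, mostly higher but some lower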;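 note: thallium influx through GIRK channels coupled to M4 in HEK293 cells with BTC-AM dye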). As to conditions: at 10 µM, actives lie on both sides. A digest of the protocol: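 System: HEK293 cells with M4 receptor and GIRK channels | Incubation: Cells overnight at 37 °C, BTC-AM loading 1 h, reads 2 min total | Technique: Kinetic BTC-AM fluorescence sampled at 1 Hz, 10 s pre-addition baseline | Measure: Post-addition slope, 15–24 s, of baseline-normalized fluorescence | Control set: Carbachol positive, DMSO negative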
Chain of Muscarinic acetylcholine receptor M4 (Homo sapiens) (P08173 whole entry, looked up): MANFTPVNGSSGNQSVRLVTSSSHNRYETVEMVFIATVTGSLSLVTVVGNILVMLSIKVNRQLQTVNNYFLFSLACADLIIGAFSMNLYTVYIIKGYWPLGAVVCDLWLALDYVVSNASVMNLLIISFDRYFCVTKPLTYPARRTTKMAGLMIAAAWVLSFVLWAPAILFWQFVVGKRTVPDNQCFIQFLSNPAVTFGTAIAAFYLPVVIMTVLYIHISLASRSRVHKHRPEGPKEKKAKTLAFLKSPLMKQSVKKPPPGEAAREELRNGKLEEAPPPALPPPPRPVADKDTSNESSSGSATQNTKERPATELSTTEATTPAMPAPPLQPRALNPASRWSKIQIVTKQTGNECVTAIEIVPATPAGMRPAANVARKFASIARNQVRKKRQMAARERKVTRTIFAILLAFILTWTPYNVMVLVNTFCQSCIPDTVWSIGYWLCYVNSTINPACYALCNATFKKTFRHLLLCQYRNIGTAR

Test [8] in a line: inhibitors of larval lipid processing in zebrafish, primary screen, whole organism, PED6 fluorescence, gall bladder and intestine (AID 686).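 Note: larvae 5 to 7 days old with five fish per well; signal comes from phospholipase A2 cleavage of quenched PED6 carried via bile; overnight exposure to compound and PED6 before scoring.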 The note with it: Zebrafish larvae PED6 lipid processing, fluorescence scoring; screened at 20 µM (by protocol). A digest of the protocol: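 Test system – live zebrafish larvae aged 5-7 days, whole organism · Buffer or medium – E3 fish medium · Reagent – quenched phospholipase substrate PED6, 100 nM final, ingested by larvae · Doses – 20 µM single dose · Incubation – overnight compound and PED6 incubation · Technique – visual fluorescence microscopy scoring of gall bladder, gut · Read-out basis – visual per-well fluorescence inhibition score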

Test [9] in a line: loss of swimming-algae plug formation – whole organism, Chlamydomonas reinhardtii, WT vs cilia-less mutant, absorbance, 96-well, primary screen (AID 463189;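 active = inhibition at or above 50% relative to wild type and mutant plate controls; inactive = inhibition below 50%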;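 note: 0% = wild type cc124 cells in DMSO and 100% = ciliumless bld1 mutant cells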). The note with it: Chlamydomonas reinhardtii gravitaxis, OD600 absorbance, 2 days; at 10 µM; stronger effect = higher value.
The mark [10] stands for this setting: measured here: cell density z-score.
The mark [11] stands for this setting: measured here: nuclear c-Myc green intensity z-score.
[12] abbreviates: measured here: nuclear pErk red intensity z-score, stronger effect = higher value.

Activity calls are given as the source filed them.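 Rule for the calls, unless noted: active = a full or partial loss of lipid-probe fluorescence in the fish gall bladder, intestine or both, judged by eye; inactive = no fluorescence loss, or compound toxic to the fish.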

A word on the inhibition: it is the drop in the measured response relative to a control, in per cent. `CCCc1cc(=O)oc2c(C)c(O)c(CN3CCCCC3)cc12`: the cell count in test [1] was determined as 657. Also, the inhibition in test [1] was -2.4% (inactive); in test [2] it was -23.3% (inactive); in test [4] it was 1.04% (inactive); in test [9] it was 0.97% (inactive). In test [2], this compound registered a nuclei count of 157%. Besides, the figures for the z-score in test [3] (setting [10]), in test [3] (setting [11]) and in test [3] (setting [12]) were -0.426, -0.355 and 0.314, respectively. For the same compound, the fluorescence slope was -0.00538 (inactive) in [5] and 0.00467 (inactive) in [7]. Moreover, the NADPH fluorescence slope in [6] is -1.8e-06 (inactive). The call in [8] was inactive.
For `S=c1[nH]nc(-c2ccco2)n1C1CCCCC1`, the cell count in test [1] is 638. Besides, the inhibition is -2.9% (inactive) in test [1], 6.6% (inactive) in test [2], -7.67% (inactive) in [4] and -19.8% (inactive) in [9]. In test [2], the nuclei count is 143%. In addition, the z-score in test [3] (setting [10]) was -0.759; in test [3] (setting [11]), -0.86; in [3] (setting [12]), -1.13. Also, the fluorescence slope is -0.495 (inactive) in test [5] and 0.00615 (inactive) in [7]. Also, in [6], the NADPH fluorescence slope was -4e-05 (inactive). In addition, the outcome in [8] was inactive.
Regarding `Cc1cc(=O)n(CCC(=O)O)c2ccccc12`, the cell count in [1] came out at 722. In addition, the inhibition in test [1] is -2.6% (inactive); in test [2], -33.8% (inactive); in test [4], 5.95% (inactive); in test [9] it was -13% (inactive). This compound also showed a nuclei count in test [2] of 175%. In addition, the z-score was 1.44 in test [3] (setting [10]), -0.504 in [3] (setting [11]) and -1.75 in test [3] (setting [12]). For the same compound, the fluorescence slope in test [5] is -0.48 (inactive); in test [7] it was 0.0062 (inactive). The NADPH fluorescence slope in test [6] is -8.8e-05 (inactive). Also, the outcome in test [8] was inactive.
On to `CN(C)CCCn1c(NC(=O)C2CCCCC2)nc2ccccc21`, for which the cell count in test [1] was determined as 672. The inhibition in test [1] is 9.7% (inactive); in [2], -32.4% (inactive); in test [4], -3.95% (inactive); in test [9], -0.148% (inactive). In test [2], this compound yielded a nuclei count of 112%. The results for the z-score in test [3] (setting [10]), in test [3] (setting [11]) and in [3] (setting [12]) were 0.036, -0.199 and -1.54, respectively. In addition, the fluorescence slope in test [5] was -0.437 (inactive); in [7], 0.00538 (inactive). Moreover, the NADPH fluorescence slope in test [6] is -3.5e-05 (inactive). Also, the compound was classed as inactive in test [8].
With `N#Cc1c(NCCN)nc(NCc2ccccc2)c2c1CCN(Cc1ccccc1)C2`, the cell count in test [1] came out at 566. Besides, the inhibition in test [1] is 3% (inactive); in [2] it was -151% (inactive); in [4] it was 3.42% (inactive); in [9] it was 15.7% (inactive). This compound displayed a nuclei count in test [2] of 145%. For the same compound, the results for the z-score in test [3] (setting [10]), in [3] (setting [11]) and in [3] (setting [12]) were 0.625, -0.717 and 1.05, respectively. Besides, the figures for the fluorescence slope in test [5] and in test [7] were -0.466 (inactive) and 0.00448 (inactive), respectively. The NADPH fluorescence slope in test [6] was -8.7e-06 (inactive). Besides, the outcome in [8] was “active; weak signal in gallbladder and intestine”.
For `CCN(CC)CCCN1C(=O)C(=O)/C(=C(/O)c2ccc3c(c2)CC(C)O3)C1c1cccnc1` (stereo unspecified), the cell count in test [1] amounted to 574. Also, the inhibition in [1] was -10.8% (inactive); in test [2] it was 68% (inactive); in [4], 6.04% (inactive); in [9] it was 13.2% (inactive). For the same compound, the nuclei count in test [2] was 83.2%. Moreover, the z-score in test [3] (setting [10]) is -1.33; in [3] (setting [11]) it was 0.323; in test [3] (setting [12]), 0.536. Also, the fluorescence slope was -0.502 (inactive) in test [5] and 0.00627 (inactive) in test [7]. The NADPH fluorescence slope in test [6] was -2.4e-05 (inactive). Also, the compound was classed as inactive in [8].
In the case of `Cc1cc2ccccc2cc(C)c1=O`, the cell count in test [1] was 388. The inhibition is -6.2% (inactive) in test [1], -120% (inactive) in test [2], -0.584% (inactive) in test [4] and -12% (inactive) in [9]. This compound gave a nuclei count in test [2] of 168%. Besides, the values for the z-score in [3] (setting [10]), in test [3] (setting [11]) and in test [3] (setting [12]) were 1.48, 0.00969 and -1.01, respectively. The fluorescence slope in [5] was -0.453 (inactive); in test [7], 0.00444 (inactive). Besides, the NADPH fluorescence slope in test [6] is -9e-05 (inactive). Also, the outcome in test [8] was inactive.
